According to ChEMBL document CHEMBL1133105, “Antimalarial, antitrypanosomal, and antileishmanial activities and cytotoxicity of bis(9-amino-6-chloro-2-methoxyacridines): influence of the linker” (J Med Chem, 2000):
pIC50: −log10 of the molar value.

Assays:
Leishmania infantum [1] = assay: Percentage of activity against Leishmania infantum at 3.13 uM; format: functional
Method in brief: (§1)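 Starch-stimulated mouse peritoneal macrophages, 30 000/well, infected after 24 h with spleen-derived L. infantum amastigotes (10:1) together with 2-fold drug dilutions (12.5–1.56 µM). Incubated 7 days at 37 °C, 5% CO2. Wright-stained slides scored microscopically as % reduction of total parasite load or of infected macrophages. Uninfected treated cultures judged microscopically for macrophage toxicity.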

Trypanosoma cruzi [2] = assay: Percentage of activity against Trypanosoma cruzi at 1.56 uM; format: functional
Method in brief: (§2)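 Mouse peritoneal macrophages, 30 000/well, infected after 24 h with about 100 000 T. cruzi trypomastigotes per well plus 2-fold drug dilutions (12.5–1.56 µM). Incubated 4 days at 37 °C, 5% CO2. Methanol-fixed, Giemsa-stained and scored microscopically as % reduction of total parasite load (free trypomastigotes plus intracellular amastigotes) versus untreated controls.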

Trypanosoma brucei [3] = assay: Percentage of activity against Trypanosoma brucei at 3.13 uM; format: functional
Method in brief: (§3)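 Bloodstream-form T. brucei in HMI-9 medium, 10 000 parasites/well, exposed to 12.5, 6.25, 3.13 and 1.56 µM drug for 4 days. Read-out is % inhibition of parasite multiplication. Macrophage toxicity judged on mouse primary peritoneal macrophages.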

MRC5 [4] = assay: Cytotoxicity on MRC-5 cells at 3.13 uM; format: functional; details: Homo sapiens
Method in brief: (§4)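 MRC-5 human diploid embryonic lung cells seeded at 5 000/well, washed after 24 h, then given 2-fold drug dilutions (25, 12.5, 6.25, 3.13 µM) in RPMI + 5% FCS, final DMSO below 0.5%. Incubated 7 days at 37 °C, 5% CO2. MTT colorimetric read-out, scored as % reduction of absorbance at 540 nm versus untreated controls.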

MRC5 [5] = assay: Cytotoxicity on MRC-5 cells at 25 uM; format: functional; details: Homo sapiens; method in brief: as §4
Plasmodium falciparum = assay: In vitro sensitivity for Plasmodium falciparum FcB1R; format: functional, organism-based
Method in brief: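 Asynchronous P. falciparum cultures in human erythrocytes (0.5% parasitemia, 1% haematocrit) exposed to serially diluted drug for 24 h at 37 °C. [3H]hypoxanthine (0.5 µCi/well) then added for a further 24 h. Uptake compared with drug-free controls on the same plate. IC50 taken from the concentration–response curve, averaged over independent experiments. DMSO ≤0.1%.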

Trypanosoma cruzi [6] = assay: Percentage of activity against Trypanosoma cruzi at 3.13 uM; format: functional; method in brief: as §2
Leishmania infantum [7] = assay: Percentage of activity against Leishmania infantum at 12.5 uM Concentration; Toxic upon mouse primary peritoneal macrophages; format: functional, organism-based; method in brief: as §1
Trypanosoma cruzi [8] = assay: Percentage of activity against Trypanosoma cruzi at 12.5 uM; format: functional; method in brief: as §2
Leishmania infantum [9] = assay: Percentage of activity against Leishmania infantum 6.25 uM; format: functional; method in brief: as §1
Trypanosoma brucei [10] = assay: Percentage of activity against Trypanosoma brucei at 1.56 uM; format: functional; method in brief: as §3
MRC5 [11] = assay: Cytotoxicity on MRC-5 cells at 6.25 uM; format: functional; details: Homo sapiens; method in brief: as §4
Trypanosoma brucei [12] = assay: Percentage of activity against Trypanosoma brucei at 6.25 uM; format: functional; method in brief: as §3
Trypanosoma cruzi [13] = assay: Percentage of activity against Trypanosoma cruzi at 6.25 uM Concentration; format: functional; method in brief: as §2
Trypanosoma brucei [14] = assay: Percentage of activity against Trypanosoma brucei at 12.5 uM; format: functional; method in brief: as §3
Leishmania infantum [15] = assay: Percentage of activity against Leishmania infantum at 1.56 uM; format: functional; method in brief: as §1
MRC5 [16] = assay: Cytotoxicity on MRC-5 cells at 12.5 uM; format: functional; details: Homo sapiens; method in brief: as §4
Trypanosoma cruzi [17] = assay: Percentage of activity against Trypanosoma cruzi at 12.5 uM; Toxic upon mouse primary peritoneal macrophages; format: functional, organism-based; method in brief: as §2
Trypanosoma cruzi [18] = assay: In Vitro evaluation for the percentage of activity towards Trypanosoma cruzi at 6.25 uM Concentration; Toxic upon mouse primary peritoneal macrophages; format: functional, organism-based; method in brief: as §2
Leishmania infantum [19] = assay: Percentage of activity against Leishmania infantum at 6.25 uM; Toxic upon mouse primary peritoneal macrophages; format: functional, organism-based; method in brief: as §1

Row | SMILES | Percent antileishmanial activity (reduction of parasite load) (Leishmania infantum [1]) | Parasite load reduction (Trypanosoma cruzi [2]) | Parasite growth inhibition (Trypanosoma brucei [3]) | cytotoxicity at 3.13 µM (MRC5 [4]) | cytotoxicity at 25 µM (MRC5 [5]) | pIC50 (Plasmodium falciparum) | Reduction of T. cruzi parasite load (Trypanosoma cruzi [6]) | Cytotoxicity (Leishmania infantum [7]) | T. cruzi parasite load reduction (Trypanosoma cruzi [8]) | Antileishmanial activity (% reduction of parasite load) (Leishmania infantum [9]) | Percent inhibition of parasite multiplication (Trypanosoma brucei [10]) | cytotoxicity at 6.25 µM (MRC5 [11]) | Inhibition of parasite multiplication (Trypanosoma brucei [12]) | Reduction of T. cruzi parasite load (Trypanosoma cruzi [13]) | Inhibition of parasite multiplication (Trypanosoma brucei [14]) | Antileishmanial activity (% reduction of parasite load) (Leishmania infantum [15]) | cytotoxicity at 12.5 µM (MRC5 [16]) | Cytotoxicity (Trypanosoma cruzi [17]) | Cytotoxicity (Trypanosoma cruzi [18]) | Cytotoxicity (Leishmania infantum [19])
1 | COc1ccc2nc3cc(Cl)ccc3c(NCCCCCCCCCCCCNc3c4ccc(Cl)cc4nc4ccc(OC)cc34)c2c1 | 40% | 0% | 100% | 0% | 100% | 6.75 | 0% | Toxic | 90% | 80% | 70% | 0% | 100% | 40% | 100% | 0% | 20% |  |  | 
2 | COc1ccc2nc3cc(Cl)ccc3c(NCCCN(CCCNc3c4ccc(Cl)cc4nc4ccc(OC)cc34)C(=O)C(CN)NC(=O)OC(C)(C)C)c2c1 (stereo unspecified) | 0% | 0% | 100% | 0% | 39% | 6.51 | 40% | Toxic |  |  | 99% | 0% | 100% |  |  | 0% | 37% | Toxic | Toxic | Toxic
3 | COc1ccc2nc3cc(Cl)ccc3c(NCCCN(CCCNc3c4ccc(Cl)cc4nc4ccc(OC)cc34)C(=O)CNC(=O)C(C)NC(=O)OC(C)(C)C)c2c1 (stereo unspecified) | 0% | 0% | 100% | 31% | 100% | 6.36 | 0% | Toxic |  |  | 100% | 41% | 100% | 40% |  | 0% | 71% | Toxic |  | Toxic
4 | COc1ccc2nc3cc(Cl)ccc3c(NCCCCCCCCCCNc3c4ccc(Cl)cc4nc4ccc(OC)cc34)c2c1 | 70% | 0% | 100% | 0% | 90% | 7.24 | 40% | Toxic | 99% | 90% | 100% | 0% | 100% | 70% | 100% | 20% | 80% |  |  | 
5 | COc1ccc2nc3cc(Cl)ccc3c(NCCCN(CCCNc3c4ccc(Cl)cc4nc4ccc(OC)cc34)C(=O)C(COCc3ccccc3)NC(=O)OC(C)(C)C)c2c1 (stereo unspecified) | 70% | 0% | 100% | 100% | 100% | 6.86 | 40% | Toxic |  | 90% | 100% | 100% | 100% | 80% | 100% | 40% | 100% | Toxic |  | 
6 | COc1ccc2nc3cc(Cl)ccc3c(NCCCN(CCCNc3c4ccc(Cl)cc4nc4ccc(OC)cc34)C(=O)C(CC(=O)OC3CCCCC3)NC(=O)OC(C)(C)C)c2c1 (stereo unspecified) | 60% | 0% | 100% | 40% | 100% | 7.51 | 20% | Toxic | 98% | 80% | 100% | 100% | 100% | 70% | 100% | 20% | 100% |  |  | 
7 | COc1ccc2nc3cc(Cl)ccc3c(NCCCN(CCCNc3c4ccc(Cl)cc4nc4ccc(OC)cc34)C(=O)CCN3CCNCC3)c2c1 | 0% | 0% | 99% | 0% | 15% | < 6.30 | 0% | Toxic | 90% | 0% | 95% | 0% | 100% | 0% |  | 0% | 0% |  |  | 
